High-throughput results (PubChem)
Ecoli tolC: growth inhibitors of E. coli tolC mutant, primary screen, strain BW25113 ΔtolC::kan, 384-well; growth inhibition, % at 10 µM (by protocol); 65,000 compounds, 2.2% hits; AID 573, 2007; OD615;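 active = growth inhibition at or above a cutoff equal to the mean over every tested compound plus 3 SD, cut at about 60% in these data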;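 note: growth measured after 20 h incubation at 37 °C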
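test system = E. coli BW25113 ΔtolC::kan bacteria | medium = LB with kanamycin 50 µg/mL | signal = OD at 615 nm | schedule = 37 °C, 20 h exposure | evaluation = % inhibition of E. coli growth | compound dosing = one dose of 10 µM final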
PostGolgi yeast: phenotypic screen on post-Golgi transport, primary screen | post-Golgi transport phenotypic cell assay | inhibition, % at 10 µM | 98,000 compounds, 0.9% hits;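 note: yeast cells grown in 1536-well plates; yeast grown about 18 h at 30C before absorbance read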
PostGolgi ctrl: growth inhibition of yeast control strain, primary screen, counter-screen for post-Golgi transport modulator project | efflux-deficient yeast background strain, growth absorbance A615, 16 h | inhibition, % at 10 µM | 98,000 compounds, 5% hits
HePTP inh: inhibitors of human HePTP phosphatase, primary screen, biochemical, absorbance, leukemia target | Tyrosine-protein phosphatase non-receptor type 7 (Homo sapiens), P35236 | recombinant HePTP phosphatase activity, OD absorbance | AID 521, 2006 | 110,000 compounds, 0.64% hits | inhibition, % at 20 µM; in the data active = inhibition above about 50%;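 note: plate controls were vehicle for no effect and reference inhibitor for full effect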
Target sequence (P35236 whole entry, looked up): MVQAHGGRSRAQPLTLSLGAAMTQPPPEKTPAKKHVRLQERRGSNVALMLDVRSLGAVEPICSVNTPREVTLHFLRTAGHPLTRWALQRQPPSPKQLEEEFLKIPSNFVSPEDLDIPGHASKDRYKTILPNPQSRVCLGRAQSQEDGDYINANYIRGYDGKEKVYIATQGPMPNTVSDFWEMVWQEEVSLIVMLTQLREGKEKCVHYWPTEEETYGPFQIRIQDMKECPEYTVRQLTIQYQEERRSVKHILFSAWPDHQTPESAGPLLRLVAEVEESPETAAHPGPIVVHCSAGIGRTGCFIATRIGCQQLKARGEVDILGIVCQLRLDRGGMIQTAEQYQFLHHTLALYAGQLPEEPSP
PLAP act: PLAP enzyme activators, biochemical, luminescence, HTS. Alkaline phosphatase, placental type (Homo sapiens), P05187. purified PLAP enzyme, luminescent substrate read-out; hits give high values. activation fold at 20 µM. 96,000 compounds, 1.2% hits. AID 696, 2007; in the data active = activation fold above about 2
E coli WT exp: growth inhibitors of wild-type E. coli, primary screen, strain BW25113, expanded library, OD600 | OD600 absorbance | growth inhibition, % at 100 µM | 98,000 compounds, 0.15% hits | AID 710, 2007;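 active = growth inhibition above about 50% at one test dose, limit read from the data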;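 note: growth measured after 20 h incubation at 37 °C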
Active calls of the source: *; / = not tested or not shown; ! = a repeat was not active. In the library only some 5.4% were active in any assay of this set; here they are far more common. Cut-off read from the data, not from the text of the source, unless noted: active = inhibition above about 30%; inactive = the rest.

SMILES | Ecoli tolC | PostGolgi yeast | PostGolgi ctrl | HePTP inh | PLAP act | E coli WT exp
CCn1c(NN)nc2sc3c(c2c1=O)CCC3 | / | 22.2 | 11.0 | / | 1.5 | -1.0
c1ccc2c3c([nH]c2c1)-c1[nH]ncc1CC3 | 7.3 | -2.9 | 1.5 | 11.9 | 1.4 | 30.0
COc1ccc(S(=O)(=O)Nc2ccc(C)c(Cl)c2)cc1OC | / | / | / | 1.6 | / | /
CS(=O)(=O)N(CC(O)Cn1c2ccccc2c2ccccc21)c1ccc(Cl)cc1 (stereo not given) | / | / | / | 8.3 | / | /
COc1cccc(Oc2cn[nH]c2-c2ccc(OC)cc2O)c1 | 97.2* | 94.2* | 92.0* | 0.0 | 2.2* | 20.0
Cc1cc(C)cc(N2C(=O)NC(=O)/C(=C\c3cccc(F)c3)C2=O)c1 | / | / | / | -12.4 | / | /
Cc1nnc(C)n1/N=C/c1cc(Br)ccc1O | -9.6 | 3.4 | -1.2 | 9.8 | 1.1 | 8.0
Cc1nc(Nc2nc(O)cc(=O)[nH]2)nc2c(C)cccc12 | / | / | / | 103.4* | / | /
CC(C)(C)c1ccc(OCC(=O)N2CCC(C(N)=O)CC2)cc1 | / | / | / | -15.0 | / | /
CCNC(=S)NNC(=O)c1cc(-c2cccc(OCC)c2)nc2ccccc12 | / | -5.6 | 9.8 | / | 2.7* | 4.0
O=C(COc1ccccc1)Nc1ccc(N2CCOCC2)cc1 | / | / | / | 6.3 | / | /
O=C(Nc1ccccc1I)c1ccccc1C(F)(F)F | / | / | / | 8.5 | / | /
CCCOc1ccc(C(=O)Nc2ccc(NC(=O)c3ccco3)c(OC)c2)cc1 | / | / | / | -5.7 | / | /
O=C(Cc1ccc([N+](=O)[O-])cc1)N/N=C/c1ccc(OC/C=C/Cl)cc1 | / | / | / | 10.8 | / | /
Cc1cccc2cc(CN(Cc3nnnn3C3CCCCC3)C3CCCC3)c3nnnn3c12 | / | 96.9* | 85.8* | / | / | -10.0
COc1ccc(-c2[nH]ncc2/C=C(\C#N)C(=O)NC2CC2)cc1 | / | 27.4 | 10.1 | / | 2.6* | -3.0
CC(=O)Nc1ccc(OCC(O)Cn2c3ccccc3c3ccccc32)cc1 (stereo not given) | / | / | / | 6.5 | / | /
CCOC(=O)c1c(C)[nH]c(C(=O)OC/C(O)=C(\C#N)c2nc3ccccc3[nH]2)c1C | 5.7 | -5.1 | -13.9 | 7.7 | 2.1* | 7.0
Cc1cnc(NC(=O)CCCc2nc3ccccc3s2)s1 | / | -2.7 | 21.1 | / | 1.2 | -7.0
CC1=C(C#N)C(=O)NC(=O)/C1=C\c1ccc(-c2ccc(Cl)c(Cl)c2)o1 | / | / | / | 67.2* | / | /
Cn1c(=O)n(CCc2ccccc2)c(=O)c2c1nc1n2CCCN1CCc1ccccc1 | 76.5* | 6.0 | 37.0* | 4.3 | 1.5 | -26.0
CCc1c(O)nc(SCc2ccccc2)n(C(C)CC)c1=O (stereo not given) | 70.1* | -5.7 | 26.2 | 5.7 | 0.9 | 8.0
COc1ccc(NC(=S)NC(NC(=O)Cc2ccccc2)C(Cl)(Cl)Cl)cc1OC (stereo not given) | / | / | / | -0.3 | / | /
CCCCN(CCCNC(=O)c1ccc2nc(N3CCOCC3)sc2c1)Cc1ccccc1 | / | 1.6 | -3.2 | / | 2.2* | 0.0
COc1cccc(CSc2nc3ccccc3cc2C=O)c1 | / | 32.5* | 51.3* | / | 1.1 | -9.0
SMILES | Ecoli tolC | PostGolgi yeast | PostGolgi ctrl | HePTP inh | PLAP act | E coli WT exp
CC(C)COc1ccc(C(=O)N2c3ccccc3CC2C)cc1 (stereo not given) | / | / | / | -7.3 | / | /
Cc1ccc2c(c1)c1c3n2CCN(C(C)c2ccccc2)C3CCC1 (stereo not given) | / | / | / | 1.1 | / | /
COc1ccc(-c2nc3cc(NC(=O)c4ccc(C)c(C)c4)ccc3o2)cc1 | / | / | / | -1.4 | / | /
CCOC(=O)c1ccc(NC(=O)C(=O)NCCCOC)cc1 | / | / | / | 5.3 | / | /
CCOc1ccc(NS(=O)(=O)c2cc(OC)ccc2OC)cc1 | / | -7.5 | 11.8 | / | 0.8 | -4.0
CCCCN(CC)S(=O)(=O)c1ccc(C(=O)Nc2nnc(COC)o2)cc1 | 88.3* | 2.5 | 15.2 | -0.9 | 1.4 | 5.0
Cc1ccc(C)c(N2CCN(C(=O)COc3cc(=O)n(C)c4ccccc34)CC2)c1 | 12.5 | 1.9 | 38.3* | 9.0 | 1.3 | 0.0
Cc1cccc(-c2c3c(=O)n(C)c(=O)n(C)c3cn2C2CCCCC2)c1 | / | 76.5* | 27.9 | / | 1.2 | -1.0
COc1cc(NS(=O)(=O)c2ccc(C)cc2)c2ncccc2c1 | 25.8 | -1.1 | 36.2* | -1.0 | / | -5.0
CC1CN(Cc2ccc(Cl)cc2Cl)CC(C)O1 (stereo not given) | / | -18.9 | 5.1 | / | 1 | 16.0
